# Bioassay records deposited in PubChem by The Scripps Research Institute Molecular Screening Center.
# Most compounds without a hit are left out; they make up all but 1.8% or so of the library.
# NPY-Y1 PAM-ag = potentiators or agonists of human neuropeptide Y receptor Y1; P25929; NPY-Y1 expressing cells, potentiator/agonist activation; activation, % at 3.6 µM; actives 0.37% (n = 220,000); AID 1304; in the data active means activation above about 33%, passing the limit was not always enough;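 further: cells stimulated with NPY at EC10 then isoproterenol at EC100; 0% = low agonist plus stimulus and 100% = saturating agonist plus stimulus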
# NPY-Y2 antag = blocks the human neuropeptide Y Y2 receptor. actives 0.99% (n = 140,000). NPY-Y2 expressing cells, antagonist mode. inhibition, % at 2.7 µM. P49146; in the data active means inhibition above about 17%;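 further: 0% = vehicle with agonist challenge and 100% = reference antagonist with challenge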
# Target sequence (P49146 whole entry, looked up): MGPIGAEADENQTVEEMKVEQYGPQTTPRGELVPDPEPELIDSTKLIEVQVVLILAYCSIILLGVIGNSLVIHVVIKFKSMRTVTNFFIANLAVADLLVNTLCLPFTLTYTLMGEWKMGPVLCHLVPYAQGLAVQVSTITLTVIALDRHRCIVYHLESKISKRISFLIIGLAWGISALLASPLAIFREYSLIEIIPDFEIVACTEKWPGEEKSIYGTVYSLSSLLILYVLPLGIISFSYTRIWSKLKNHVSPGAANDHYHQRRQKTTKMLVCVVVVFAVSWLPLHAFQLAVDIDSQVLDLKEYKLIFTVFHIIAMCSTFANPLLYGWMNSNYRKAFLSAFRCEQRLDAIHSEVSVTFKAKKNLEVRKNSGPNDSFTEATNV
# NPY-Y2 PAM-ag = potentiates or activates human NPY-Y2 receptor; activation, % at 3.6 µM; P49146; cells expressing NPY-Y2, potentiator/agonist read-out; AID 1359; actives 0.45% (n = 220,000); in the data active means activation above about 27%;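 further: cells stimulated with NPY near EC25 plus isoproterenol at EC100; 0% = vehicle plus submaximal agonist and 100% = vehicle plus saturating agonist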
# NPY-Y1 antag = NPY-Y1 (human) receptor antagonism | HEK293-CNG Y1 cells, membrane potential fluorescence; NPY at EC95, then isoproterenol | inhibition, % at 3.6 µM | actives 1% (n = 200,000) | P25929;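 active means inhibition above the campaign mean inhibition of all tested compounds plus 3 SD, cut at about 20% in these data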;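 further: 0% = DMSO wells given NPY plus isoproterenol and 100% = isoproterenol alone without NPY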
#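 Assay system: HEK293 cells with Y1 receptor plus CNG channel | Probe or stimulus: NPY (25 nM), isoproterenol (1 µM), Ro 20-1724 (25 µM) | Timing: Compound incubation 1 h at room temperature, readout 45 min post-stimulation | Measured by: Membrane-potential fluorescent dye readout | Benchmarks: High control isoproterenol alone, low control NPY with isoproterenol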
# NPY1 antag ctr = human NPY-Y1 antagonism in NPY-Y2 counter-screen; shares compounds with NPY-Y2 antag; cell-based NPY-Y1 antagonism counterscreen; inhibition, % at 3.6 µM; actives 19% (n = 710); AID 1256; in the data active means inhibition above about 20%;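 further: cells challenged with NPY then isoproterenol with cAMP sensed through a CNG channel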
# NPY-Y2 ant conf = confirmation of human neuropeptide Y receptor Y2 antagonists; shares compounds with NPY-Y2 antag; HEK293 NPY-Y2 CNG channel, membrane potential fluorescence; inhibition, % at 2.8 µM; actives 32% (n = 710);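 active means mean inhibition of triplicate wells above the hit cutoff set in the primary screen, cut at about 17% in these data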;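 further: 0% = DMSO with NPY challenge and 100% = BIIE0246 high control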
# Starred values were filed as active, the others as inactive; / = not tested or not shown.
SMILES,NPY-Y1 PAM-ag,NPY-Y2 antag,NPY-Y2 PAM-ag,NPY-Y1 antag,NPY1 antag ctr,NPY-Y2 ant conf
O=C(C[n+]1ccc(CCSc2ccc(F)cc2)cc1)c1ccccc1,0.7,/,-9.1,17.3,/,/
C/C(CCC(=O)OC[C@H]1O[C@H](C#Cc2ccccc2)C=C[C@@H]1Oc1ccc(C)cc1)=N\O[C@@H](C)CN1CCCCc2nc(C)c(C)cc21,-15.1,21.6*,-17.3,4.3,9.0,8.6
Cc1ccc(NC(=O)CN(c2ccccc2)S(=O)(=O)N(C)C)cc1,6.6,5.3,-4.1,10.1,/,/
C/C=C(/C)C(=O)O[C@@H]1c2c(ccc3ccc(=O)oc23)O[C@@H]1C(C)(C)OC(=O)/C(C)=C\C,-38.8,18.8*,-7.1,19.7,15.6,31.6*
CCOC(=O)C1=C(CC)Nc2ccccc2N/C1=N\S(=O)(=O)c1ccc2ccccc2c1,5.0,/,-7.7,6.4,/,/
CCCCCCNS(=O)(=O)c1ccc(NC(=O)C2CCCO2)cc1 (stereo not given),-11.9,31.2*,-5.0,2.1,8.3,29.2*
CC1=CC(C)(C)N(S(=O)(=O)c2ccc(C)cc2)c2ccc(C)cc21,6.6,20.6*,-1.9,7.8,23.9*,19.9*
Cc1ccc(S(=O)(=O)N/N=C/c2cccn2-c2ccc(Cl)cc2)cc1,-49.2,4.9,-12.3,0.1,/,/
O=C(CSc1nnnn1-c1ccc(Cl)cc1)NC(=O)Nc1ccc2c(c1)OCCO2,-4.7,20.2*,-3.4,16.9,15.3,15.1
CC(=O)Nc1ccc(NS(=O)(=O)c2c(Cl)cccc2Cl)cc1,9.3,/,-8.5,/,/,/
O=C(NCC1CCCO1)c1nc2c(nnn2Cc2ccccc2Cl)c(=O)[nH]1 (stereo not given),-19.8,18.2*,-19.6,3.6,4.8,5.5
COc1ccc(Cl)cc1NC(=O)c1c(-c2ccccc2)noc1C,-16.9,24.8*,-3.1,17.9,18.6,9.8
O=C(NCCc1ccccc1)C1CCCN(S(=O)(=O)c2cnc[nH]2)C1 (stereo not given),-15.6,0.1,72.9*,0.6,/,/
O=C(NC1CCCCC1)C(c1ccc2ncccc2c1)N(Cc1ccc2c(c1)OCO2)C(=O)c1cccs1 (stereo not given),6.5,23.7*,-1.5,19.7,20.3*,11.2
CSc1nnc2c3cc(C)ccc3n(Cc3ccccc3)c2n1,-14.8,28.3*,5.0,4.7,23.3*,41.5*
c1coc(Cn2c(-c3ccco3)nc3ccccc32)c1,-19.6,8.5,4.6,-7.4,/,/
O=C(O)c1cnc(-c2ccccc2)nc1Sc1ccc(Cl)cc1Cl,5.5,2.0,-10.8,-3.5,/,/
COc1ccc(C(=O)Nc2ccc(Cl)cc2C(=O)N2CCCC(C)C2)cc1OC (stereo not given),4.3,11.4,5.0,7.5,/,/
O=C(CN1C(=O)CCC1=O)Nc1cccc2c1C(=O)NC2=O,1.0,/,6.4,-1.6,/,/
CCCCn1c(SCC(=O)Nc2ccccc2C(F)(F)F)nc2ccsc2c1=O,23.6,28.8*,15.8,12.0,13.8,13.1
C=CCS/C(N)=N\N=C\c1cc(Br)cc([N+](=O)[O-])c1O,-3.7,/,4.8,/,/,/
CCCn1nnnc1NC(=O)COc1ccc(Cl)c(C)c1,-31.4,5.0,-9.8,7.9,/,/
Cc1ccc(CNC(=O)c2cn(C3CCCCC3)c(=O)c3c2c2ccccc2n3C)o1,-6.2,19.9*,-2.8,2.6,4.8,4.1
O=C(Cc1n[nH]c(=O)c2ccccc12)NC(c1ccccc1)c1ccccc1,24.5,/,-8.9,/,/,/
COc1ccc(/C=N/NC(=O)CN(CCc2ccccc2)S(=O)(=O)c2ccc(NC(C)=O)cc2)cc1OC,-9.7,18.0*,-4.9,-0.7,10.8,44.5*
SMILES,NPY-Y1 PAM-ag,NPY-Y2 antag,NPY-Y2 PAM-ag,NPY-Y1 antag,NPY1 antag ctr,NPY-Y2 ant conf
N#CCSc1nc2c(sc(=S)n2Cc2ccco2)c(=O)n1-c1ccc(F)cc1,-43.8,20.0*,-22.4,23.9*,/,/
CCCn1nnnc1NC(=O)COc1ccc(CC)cc1,-10.2,17.6*,-6.7,6.0,6.2,4.2
COc1ccc(NC(=O)C(NC(C)=O)C(=O)NCc2ccccc2)cc1 (stereo not given),1.7,1.2,-5.4,0.0,/,/
O=S(=O)(NCc1cccc(C(F)(F)F)c1)NCc1ccccc1F,9.8,/,-4.5,4.0,/,/
Cc1ccc(OCC(=O)NC(=S)Nc2cccc(NC(=O)c3ccccc3)c2)cc1,3.8,37.3*,-6.0,2.5,13.9,16.6
CCC(c1nnnn1CCc1ccccc1)N(Cc1ccco1)Cc1cc2cc(C)cc(C)c2[nH]c1=O (stereo not given),-20.6,17.1*,-19.6,19.5,8.0,9.8
Nc1ncnc2c1ncn2[C@@H]1O[C@H](CO)[C@@H](O)[C@H]1O,10.6,2.5,10.7,-4.9,/,/
Cc1ccc(C(C[N+](=O)[O-])Sc2ccc(N)cc2)cc1 (stereo not given),4.1,/,11.4,/,/,/
CCCCNC(=O)c1onc(CSc2cc(C)ccc2C)c1C(=O)O,-23.8,20.6*,-19.5,17.6,30.9*,24.6*
